Laboratory results as given in ChEMBL document CHEMBL4513216, “Probing the Open Global Health Chemical Diversity Library for Multistage-Active Starting Points for Next-Generation Antimalarials” (ACS Infect Dis, 2020).

Experiment: Toxicity liver stage against HepG2, at 10uM
Format: cell-based
Parameters: test concentration 10 uM, cell line HepG2-A16-CD81EGFP
Conditions: human, HepG2-A16-CD81EGFP cells; read-out: INHIBITION
Outline: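 Uninfected HepG2-A16-CD81EGFP cells, 3 × 10^3 per well, 1536-well, plated on prespotted compound at 10 μM final, parasite-free screening media added to match infected plates; puromycin 10 μM positive, DMSO 0.5% negative; run in parallel with 48 h PbLuc assay at 37 °C, 5% CO2; viability by CellTiter-Glo luminescence, normalized to controls.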
With `Cc1ccccc1CN1CC[C@H](c2nnc(-c3cncn3C)o2)C1` the cytotoxicity at 10 µM was 5.08%.
Molecule `O=C1CC(c2ccsc2)c2cnn(C3CCCC3)c2N1` (configuration not stated) has a cytotoxicity at 10 µM of -0.524%.
With `Cc1cc(=O)[nH]c(-n2nc(C)c(CCC(=O)NCc3ccco3)c2C)n1` the cytotoxicity at 10 µM was -5.33%.
`CCOCC1CN(Cc2ccc(F)cc2)Cc2nn(CC3CC3)cc21` (configuration not stated) showed a cytotoxicity at 10 µM of 7.43%.
`Cn1cc(CN2CC[C@H]3OCC[C@@H](C(=O)NCc4ccco4)[C@@H]3C2)cn1` showed a cytotoxicity at 10 µM of 6.79%.
`Cn1cc(CN2CCc3onc(COCC4CC4)c3C2)cn1` gave a cytotoxicity at 10 µM of 6.35%.
For `Cc1cc(C(=O)N2CCn3cnc(COCC4CC4)c3C2)no1`, the cytotoxicity at 10 µM was 1.85%.
Work on `CCOCC1CN(C(=O)COc2ccccc2)Cc2cn(C)nc21` (configuration not stated) yielded a cytotoxicity at 10 µM of 9.08%.
For `O=C1CC(c2ccc3c(c2)OCO3)c2c(n3ccsc3nc2=O)N1` (configuration not stated), the cytotoxicity at 10 µM was 8.38%.
Work on `O=C1CC(c2ccc3c(c2)OCO3)c2cn[nH]c2N1` (configuration not stated) yielded a cytotoxicity at 10 µM of 13.3%.
For `Cc1nn(C)cc1CN1CCC(c2ncc(Cl)cc2S(C)(=O)=O)CC1`, the cytotoxicity at 10 µM was -0.1%.
`O=C(O)c1ccccc1-c1ccc(CN2CC(c3ccncn3)C2)o1` showed a cytotoxicity at 10 µM of 4.54%.
In the case of `CN1CCN([C@@H]2CN(C(=O)CCOc3ccccc3)C[C@H]2O)CC1`, the cytotoxicity at 10 µM is reported as 1.17%.
`Cn1cc(C2=NOC(C(=O)NC3(c4cccc(F)c4)CCCC3)C2)cn1` (configuration not stated) gave a cytotoxicity at 10 µM of 1.53%.
Molecule `O=C(Nc1ccc(-c2csnn2)cc1)NC(CCO)C1CC1` (configuration not stated) has a cytotoxicity at 10 µM of 15.6%.
Molecule `CC(C)(C)n1cc(CNC2CCN(C(=O)c3ccco3)CC2)cn1` has a cytotoxicity at 10 µM of -8.08%.
With `COc1ccccc1CC1CCCN(C(=O)c2cc[nH]n2)C1` (configuration not stated) the cytotoxicity at 10 µM was 6.11%.
Work on `COCC(C)NC(=O)N1CCN(S(C)(=O)=O)CC1` (configuration not stated) yielded a cytotoxicity at 10 µM of -6.53%.
Work on `Cc1ccc(CNC(=O)c2ccc(=O)n(C)n2)c(OC2CCCC2)c1` yielded a cytotoxicity at 10 µM of 5.25%.
Molecule `CC(C)c1ccccc1OCCNC(=O)N1CCC(CC(N)=O)CC1` has a cytotoxicity at 10 µM of 3.2%.
In the case of `CC1CN(c2ncnc3c2cnn3C)CCN1c1nccs1` (configuration not stated), the cytotoxicity at 10 µM is reported as 7.04%.
Molecule `Cc1nn(C)c(C)c1C1CCCN1CC(=O)N(C)c1nccs1` (configuration not stated) has a cytotoxicity at 10 µM of -1.32%.
In the case of `Cc1cc(COC(=O)[C@@H]2Cc3ccccc3CN2S(C)(=O)=O)no1`, the cytotoxicity at 10 µM is reported as -9.87%.
`O=C1CN(C(=O)c2cc(Cl)ccc2F)c2ccccc2N1` showed a cytotoxicity at 10 µM of 79.6%.
Work on `COC(=O)c1ccc(Cl)c(NS(=O)(=O)c2cnn(C)c2)c1` yielded a cytotoxicity at 10 µM of 0.214%.
For `O=C1NCC(C(=O)N(Cc2cccc(Br)c2)C2CC2)N1` (configuration not stated), the cytotoxicity at 10 µM was 1.56%.
`O=C(C(CNCc1cccs1)c1ccccc1)N1CCOCC1` (configuration not stated) gave a cytotoxicity at 10 µM of 0.142%.
In the case of `O=C(NCc1ccoc1)NC1CCN(c2ncccn2)CC1`, the cytotoxicity at 10 µM is reported as 6.36%.
`CCc1cnc(CN(C)C2CCN(CC3CCOCC3)C2)o1` (configuration not stated) gave a cytotoxicity at 10 µM of -13.4%.
Molecule `CC(C)c1nnc(NCc2ccsc2)o1` has a cytotoxicity at 10 µM of -0.19%.
Work on `COC(=O)CN(C(=O)c1ccc(-n2ccnc2)cc1)C1CC1` yielded a cytotoxicity at 10 µM of -5%.
In the case of `O=C(N1CCOCC1)N1CCN(c2ccnc3ccsc23)CC1`, the cytotoxicity at 10 µM is reported as -4.48%.
`COCCn1ccc2ccc(NC(=O)NCc3noc(C)n3)cc21` gave a cytotoxicity at 10 µM of 7.36%.
Molecule `Cc1nc(CNC(=O)Nc2cc(F)ccc2OC(F)F)no1` has a cytotoxicity at 10 µM of 0.311%.
Work on `CC(C)N(CCCNC(=O)C1CC(=O)N(C)C1)S(C)(=O)=O` (configuration not stated) yielded a cytotoxicity at 10 µM of 8.35%.
`COC(=O)c1ccc(Cn2cnc(C#N)n2)cc1` gave a cytotoxicity at 10 µM of -4.74%.
Work on `CS(=O)(=O)CC1(CNc2cc(C#N)c3cc(Cl)ccc3n2)CC1` yielded a cytotoxicity at 10 µM of -4.06%.
`O=C(c1cc(F)ccc1O)N1CCN(C(=O)C2CCC2)CC1` showed a cytotoxicity at 10 µM of 1.22%.
For `CC(C)(C)c1n[nH]cc1CNC1CCC(O)CC1` (configuration not stated), the cytotoxicity at 10 µM was 2.33%.
Work on `CCN(CC)S(=O)(=O)c1ccc(CNC(=O)c2cc(C)on2)cc1` yielded a cytotoxicity at 10 µM of 27.4%.
`CC(C)COCC(NC(=O)CSc1nnc[nH]1)c1ccco1` (configuration not stated) showed a cytotoxicity at 10 µM of 11.4%.
For `CCOC[C@@]12CCC[C@@H]1CN(C(=O)c1ccc(OC)cc1)C2`, the cytotoxicity at 10 µM was -108%.
`CO[C@H]1CN(C(=O)c2nc(-c3ccccc3)[nH]c2C)CC[C@H]1N` gave a cytotoxicity at 10 µM of 11.5%.
In the case of `CCc1cnc(C)nc1NCCN1CCCC(C(N)=O)C1` (configuration not stated), the cytotoxicity at 10 µM is reported as -2.54%.
`COc1ccc(Cl)cc1CN(C)C(=O)CN1C(=O)OC[C@@H]1C(C)C` showed a cytotoxicity at 10 µM of -4.29%.
`Cn1ccnc1-c1cn(Cc2cn3c(n2)SCC3)nn1` gave a cytotoxicity at 10 µM of -0.773%.
In the case of `CN(CC(=O)N1CCC(OCc2cccnc2)CC1)c1ccccc1`, the cytotoxicity at 10 µM is reported as 7.56%.
`Cc1nc(C(C)NC(=O)c2cn(CCC3CCCCC3)nn2)n[nH]1` (configuration not stated) gave a cytotoxicity at 10 µM of 9.21%.
In the case of `O=C(N[C@@H]1CCN(c2nccc3ccccc23)C[C@H]1O)c1cnccn1`, the cytotoxicity at 10 µM is reported as -6.71%.
`Cc1nnsc1C(=O)NCc1cccnc1N1CCc2ccccc2C1` showed a cytotoxicity at 10 µM of 10.8%.
For `O=C1CN(c2cc(-c3ccccc3F)nc3ccnn23)CCCN1`, the cytotoxicity at 10 µM was 2.77%.
Work on `CNc1cc(-c2cccc(CN)c2)c2cc[nH]c2n1` yielded a cytotoxicity at 10 µM of -3.23%.
`CC(C)n1cc(C(=O)NCC(CO)Cc2cccs2)cn1` (configuration not stated) showed a cytotoxicity at 10 µM of 7.64%.
In the case of `CC(C)N1CCCC2(CCN(C(=O)CCCn3cccn3)C2)C1=O` (configuration not stated), the cytotoxicity at 10 µM is reported as 0.264%.
With `O=C(Cc1ccc(F)cc1)NCCNCc1cccc(O)c1` the cytotoxicity at 10 µM was -10.4%.
In the case of `CNS(=O)(=O)c1cccc(C(=O)N(C)Cc2ccsc2)c1`, the cytotoxicity at 10 µM is reported as 4.04%.
Work on `CCc1nnc2n1CCN(C(=O)c1cc(C)n(-c3ccccc3)c1C)C2` yielded a cytotoxicity at 10 µM of -8.7%.
Molecule `O=C(CCc1ccc(Cl)s1)NCc1nnc2n1CCCCC2` has a cytotoxicity at 10 µM of -6.1%.
Molecule `CCCc1nc(CN2CCOC(Cn3cncn3)C2)cs1` (configuration not stated) has a cytotoxicity at 10 µM of -8.44%.
`COCCCNC(=O)CN(C)C(=O)c1cc2cc(C)ccc2nc1C` gave a cytotoxicity at 10 µM of -10.2%.
Work on `Cc1nc(C)n(C2CCCN(C(=O)c3ccc(OC(C)C)nc3)C2)n1` (configuration not stated) yielded a cytotoxicity at 10 µM of -5.92%.
`O=C(NC1CC1)C(c1ccccc1)N1CCn2c(nnc2C2CC2)C1` (configuration not stated) showed a cytotoxicity at 10 µM of -6.22%.
`CCOc1ccc(Cl)c(C(=O)NCCc2ncc[nH]2)n1` gave a cytotoxicity at 10 µM of -11.2%.
`Cn1ccc(CN2CCC(NC(=O)C3CCCCC3)CC2)cc1=O` gave a cytotoxicity at 10 µM of -13%.
`Fc1ccc(OCCCN2CCCC(Cn3cncn3)C2)cc1` (configuration not stated) gave a cytotoxicity at 10 µM of -7.81%.
With `O=C(c1cnc(-c2ccco2)s1)N1CCCCC1Cn1cccn1` (configuration not stated) the cytotoxicity at 10 µM was -5.83%.
Molecule `CCc1nc(C2CCCN2CC(=O)Nc2sc(C)c(C)c2C)no1` (configuration not stated) has a cytotoxicity at 10 µM of -10.9%.
`CC(=O)NCCNC(=O)c1sc(-c2ccc(Cl)s2)nc1C` gave a cytotoxicity at 10 µM of -1.28%.
With `CCS(=O)(=O)c1ccccc1N1CCC(NC(C)=O)CC1` the cytotoxicity at 10 µM was -5.31%.
`CCC(NC(=O)CC(F)(F)F)c1ccccc1OCC(=O)N1CCCC1` (configuration not stated) gave a cytotoxicity at 10 µM of 0.145%.
In the case of `COc1ccccc1CC(=O)NCc1c(C)nc2cc(=O)[nH]n2c1C`, the cytotoxicity at 10 µM is reported as -6.8%.
With `COCCNc1ccc(CNC(=O)Nc2cn[nH]c2)cc1` the cytotoxicity at 10 µM was -2.68%.
`Cc1cc(C)n(CC2CCCCN2C(=O)c2ccc3c(c2)OCO3)n1` (configuration not stated) gave a cytotoxicity at 10 µM of 5.44%.
`OC(COCc1ccccc1F)CN1CCc2c(ncn2C2CC2)C1` (configuration not stated) gave a cytotoxicity at 10 µM of 2.86%.
With `CCCc1nc(C)c(C(=O)NCCN2CCN(CC)CC2)s1` the cytotoxicity at 10 µM was -10.6%.
Work on `CCc1nc(C2CCCN2Cc2nnc(Cc3ccccc3)o2)no1` (configuration not stated) yielded a cytotoxicity at 10 µM of -0.313%.
In the case of `COCC1CN(C(=O)COc2ccc(C)cc2)Cc2cn(C)nc21` (configuration not stated), the cytotoxicity at 10 µM is reported as 2.49%.
`CS(=O)(=O)N1CCOCC2(CCN(c3ccccn3)C2)C1` (configuration not stated) showed a cytotoxicity at 10 µM of 14.3%.
`O=C(c1ccccc1)N1CCC[C@]2(C[C@@H](Oc3ncccc3F)CO2)C1` showed a cytotoxicity at 10 µM of -1.78%.
In the case of `Cc1nn(C)c(N2CCOCC2)c1CNC1CCc2cc(F)ccc21` (configuration not stated), the cytotoxicity at 10 µM is reported as -9.95%.
In the case of `NCC1[C@H]2CN(Cc3ccccc3)C[C@@H]12` (some centres not stated), the cytotoxicity at 10 µM is reported as 4.78%.
`Cn1cc(CCC(=O)N2C[C@H]3CC[C@@H](C2)N(Cc2ccccn2)C3)cn1` showed a cytotoxicity at 10 µM of -1.95%.
